Source: ChEMBL document CHEMBL5058577, “EUbOPEN Chemogenomics Library 2 (Multiplex)” (2022)

Test system: U2OS
Assay: Multiplex assay against U2OS
Format: toxicity, cell-based
Conditions: human
Procedure, shortened: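 At seeding, live cells were stained with Hoechst33342, BioTracker Green Microtubule Cytoskeleton Dye, MitoTracker Red and Annexin V Alexa Fluor 680. After compound addition they were imaged on a CQ1 microscope at 37°C and 5% CO2, and CellPathfinder machine-learning gating sorted them into Hoechst high-intensity objects or normal cells, with normal cells further split into healthy, pyknosed or fragmented nuclei and pyknosed cells into mitotic or apoptotic. Tubulin, mitochondrial-mass and membrane-permeability phenotypes are given as per cents of cells with healthy nuclei.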

[1] = 12 h, 1 µM, compound concentration 1 uM, replicate 1
[2] = 12 h, 1 µM, compound concentration 1 uM, replicate 2
[3] = 12 h, 10 µM, compound concentration 10 uM, replicate 1
[4] = 12 h, 10 µM, compound concentration 10 uM, replicate 2
[5] = 24 h, 1 µM, compound concentration 1 uM, replicate 1
[6] = 24 h, 1 µM, compound concentration 1 uM, replicate 2
[7] = 24 h, 10 µM, compound concentration 10 uM, replicate 1
[8] = 24 h, 10 µM, compound concentration 10 uM, replicate 2
[9] = 48 h, 1 µM, compound concentration 1 uM, replicate 1
[10] = 48 h, 1 µM, compound concentration 1 uM, replicate 2
[11] = 48 h, 10 µM, compound concentration 10 uM, replicate 1
[12] = 48 h, 10 µM, compound concentration 10 uM, replicate 2

Structure (SMILES): CC1(COc2ccc3c(c2)ncn3-c2ccc3cccc(N4CCC(N)CC4)c3n2)COC1 [CRENOLANIB]
- Population Apoptotic (%) [1]: 58%
- Population Fragmented Nuclei (%) [1]: 36%
- Population Healthy Nuclei (%) [1]: 50%
- Population Hoechst High Intensity Objects (%) [1]: 9%
- Population Membrane Permeable-Phenotype (%) [1]: 87%
- Population Mitochondria Different-Phenotype (%) [1]: 51%
- Population Mitotic Cells (%) [1]: 41%
- Population Normal (%) [1]: 90%
- Population Pyknosed Nuclei (%) [1]: 13%
- Population Tubulin-Different-Phenotype (%) [1]: 92%
- Total Cell Count [1]: 143
- Population Apoptotic (%) [2]: 25%
- Population Fragmented Nuclei (%) [2]: 28%
- Population Healthy Nuclei (%) [2]: 60%
- Population Hoechst High Intensity Objects (%) [2]: 13%
- Population Membrane Permeable-Phenotype (%) [2]: 82%
- Population Mitochondria Different-Phenotype (%) [2]: 73%
- Population Mitotic Cells (%) [2]: 75%
- Population Normal (%) [2]: 86%
- Population Pyknosed Nuclei (%) [2]: 10%
- Population Tubulin-Different-Phenotype (%) [2]: 88%
- Total Cell Count [2]: 86
- Population Apoptotic (%) [3]: 81%
- Population Fragmented Nuclei (%) [3]: 43%
- Population Healthy Nuclei (%) [3]: 11%
- Population Hoechst High Intensity Objects (%) [3]: 21%
- Population Membrane Permeable-Phenotype (%) [3]: 76%
- Population Mitochondria Different-Phenotype (%) [3]: 80%
- Population Mitotic Cells (%) [3]: 18%
- Population Normal (%) [3]: 78%
- Population Pyknosed Nuclei (%) [3]: 44%
- Population Tubulin-Different-Phenotype (%) [3]: 88%
- Total Cell Count [3]: 274
- Population Apoptotic (%) [4]: 92%
- Population Fragmented Nuclei (%) [4]: 37%
- Population Healthy Nuclei (%) [4]: 21%
- Population Hoechst High Intensity Objects (%) [4]: 24%
- Population Membrane Permeable-Phenotype (%) [4]: 47%
- Population Mitochondria Different-Phenotype (%) [4]: 76%
- Population Mitotic Cells (%) [4]: 7%
- Population Normal (%) [4]: 75%
- Population Pyknosed Nuclei (%) [4]: 41%
- Population Tubulin-Different-Phenotype (%) [4]: 85%
- Population Apoptotic (%) [5]: 71%
- Population Fragmented Nuclei (%) [5]: 39%
- Population Healthy Nuclei (%) [5]: 45%
- Population Hoechst High Intensity Objects (%) [5]: 9%
- Population Membrane Permeable-Phenotype (%) [5]: 71%
- Population Mitochondria Different-Phenotype (%) [5]: 62%
- Population Mitotic Cells (%) [5]: 28%
- Population Normal (%) [5]: 90%
- Population Pyknosed Nuclei (%) [5]: 14%
- Population Tubulin-Different-Phenotype (%) [5]: 87%
- Total Cell Count [5]: 156
- Population Apoptotic (%) [6]: 54%
- Population Fragmented Nuclei (%) [6]: 25%
- Population Healthy Nuclei (%) [6]: 62%
- Population Hoechst High Intensity Objects (%) [6]: 10%
- Population Membrane Permeable-Phenotype (%) [6]: 67%
- Population Mitochondria Different-Phenotype (%) [6]: 67%
- Population Mitotic Cells (%) [6]: 45%
- Population Normal (%) [6]: 89%
- Population Pyknosed Nuclei (%) [6]: 12%
- Population Tubulin-Different-Phenotype (%) [6]: 72%
- Total Cell Count [6]: 98
- Population Apoptotic (%) [7]: 93%
- Population Fragmented Nuclei (%) [7]: 46%
- Population Healthy Nuclei (%) [7]: 8%
- Population Hoechst High Intensity Objects (%) [7]: 37%
- Population Membrane Permeable-Phenotype (%) [7]: 42%
- Population Mitochondria Different-Phenotype (%) [7]: 50%
- Population Mitotic Cells (%) [7]: 6%
- Population Normal (%) [7]: 62%
- Population Pyknosed Nuclei (%) [7]: 45%
- Population Tubulin-Different-Phenotype (%) [7]: 50%
- Total Cell Count [7]: 254
- Population Apoptotic (%) [8]: 100%
- Population Fragmented Nuclei (%) [8]: 53%
- Population Healthy Nuclei (%) [8]: 11%
- Population Hoechst High Intensity Objects (%) [8]: 36%
- Population Membrane Permeable-Phenotype (%) [8]: 44%
- Population Mitochondria Different-Phenotype (%) [8]: 77%
- Population Mitotic Cells (%) [8]: 0%
- Population Normal (%) [8]: 63%
- Population Pyknosed Nuclei (%) [8]: 34%
- Population Tubulin-Different-Phenotype (%) [8]: 77%
- Population Apoptotic (%) [9]: 88%
- Population Fragmented Nuclei (%) [9]: 41%
- Population Healthy Nuclei (%) [9]: 43%
- Population Hoechst High Intensity Objects (%) [9]: 8%
- Population Membrane Permeable-Phenotype (%) [9]: 35%
- Population Mitochondria Different-Phenotype (%) [9]: 40%
- Population Mitotic Cells (%) [9]: 12%
- Population Normal (%) [9]: 91%
- Population Pyknosed Nuclei (%) [9]: 14%
- Population Tubulin-Different-Phenotype (%) [9]: 44%
- Total Cell Count [9]: 186
- Population Apoptotic (%) [10]: 62%
- Population Fragmented Nuclei (%) [10]: 37%
- Population Healthy Nuclei (%) [10]: 48%
- Population Hoechst High Intensity Objects (%) [10]: 4%
- Population Membrane Permeable-Phenotype (%) [10]: 53%
- Population Mitochondria Different-Phenotype (%) [10]: 37%
- Population Mitotic Cells (%) [10]: 37%
- Population Normal (%) [10]: 95%
- Population Pyknosed Nuclei (%) [10]: 13%
- Population Tubulin-Different-Phenotype (%) [10]: 51%
- Population Apoptotic (%) [11]: 100%
- Population Fragmented Nuclei (%) [11]: 51%
- Population Healthy Nuclei (%) [11]: 11%
- Population Hoechst High Intensity Objects (%) [11]: 42%
- Population Membrane Permeable-Phenotype (%) [11]: 43%
- Population Mitochondria Different-Phenotype (%) [11]: 37%
- Population Mitotic Cells (%) [11]: 0%
- Population Normal (%) [11]: 58%
- Population Pyknosed Nuclei (%) [11]: 37%
- Population Tubulin-Different-Phenotype (%) [11]: 56%
- Total Cell Count [11]: 250
- Population Fragmented Nuclei (%) [12]: 57%
- Population Healthy Nuclei (%) [12]: 13%
- Population Hoechst High Intensity Objects (%) [12]: 29%
- Population Membrane Permeable-Phenotype (%) [12]: 50%
- Population Mitochondria Different-Phenotype (%) [12]: 35%
- Population Normal (%) [12]: 70%
- Population Pyknosed Nuclei (%) [12]: 28%
- Population Tubulin-Different-Phenotype (%) [12]: 28%
- Total Cell Count [12]: 144
